Test results taken from ChEMBL document CHEMBL3112520, “Synthesis and biological evaluation of 2,5-di(7-indolyl)-1,3,4-oxadiazoles, and 2- and 7-indolyl 2-(1,3,4-thiadiazolyl)ketones as antimicrobials” (Bioorg Med Chem, 2014).
The source made the active and inactive calls. The calls are words filed in the database; no cut-off is given here.

What was measured:
Bacillus subtilis = experiment: Antibacterial activity against Bacillus subtilis 168 assessed as growth inhibition at late exponential phase at 200 uM after 16 hrs; type: functional; conditions: for growth inhibition (GI): subsp. subtilis str. 168; for inhibition of growth at 200 µM: subsp. subtilis str. 168, 16 h, read-out: GI
Summary of the method: (§1)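 Compounds were made up as 50 mM DMSO stocks and diluted in LB medium to 200 µM. Cultures were grown at 37 °C with 600 rpm shaking. OD600 was read every 10 min for 16 h, with LB as the blank. Samples were run in triplicate, and growth curves were compared with cells given equal amounts of DMSO.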

[1] = Inhibition of RNA polymerase-sigma factor (unknown origin) interaction at 15 uM after 1 hr by ELISA
Summary of the method: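 ELISA: purified full-length σA (250 nM in PBS) was coated overnight at 4 °C, then blocked with 1% (w/v) BSA in PBS at room temperature. After PBS/Tween-20 washes, rabbit anti-GST (1:2000) and then HRP goat anti-rabbit (1:2000) were each applied for 1 h at room temperature. TMB substrate was added, shaken for 6 min at room temperature, and absorbance read at 600 nm.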

Escherichia coli = experiment: Antibacterial activity against Escherichia coli DH5[alpha] assessed as growth inhibition at late exponential phase at 200 uM after 16 hrs; type: functional; conditions: for inhibition of growth at 200 µM: read-out: GI; summary of the method: as §1
[2] = Solubility of the compound; type: physicochemical

| inhibition [1] | solubility [2] | Compound | growth inhibition (GI) (Bacillus subtilis) | growth inhibition (GI) (Escherichia coli) | inhibition of growth at 200 µM (Bacillus subtilis) | inhibition of growth at 200 µM (Escherichia coli) |
| --- | --- | --- | --- | --- | --- | --- |
| 16.8% |  | COc1cc(OC)c2c(-c3ccc(Br)cc3)c[nH]c2c1-c1nnc(-c2c(OC)cc(OC)c3c(-c4ccc(Br)cc4)c[nH]c23)o1 | inactive | inactive |  |  |
| 62.6% |  | COc1cc(OC)c2c(-c3ccc(Cl)cc3)c[nH]c2c1C(=O)NNC(=O)c1c(OC)cc(OC)c2c(-c3ccc(Cl)cc3)c[nH]c12 |  | inactive | 29.8% |  |
| 17.8% |  | COc1cc(OC)c2c(-c3ccc(Cl)cc3)c[nH]c2c1-c1nnc(-c2c(OC)cc(OC)c3c(-c4ccc(Cl)cc4)c[nH]c23)o1 | inactive | inactive |  |  |
| 39.5% |  | COc1cc(OC)c2c(-c3ccc(Br)cc3)c[nH]c2c1C(=O)NNC(=O)c1c(OC)cc(OC)c2c(-c3ccc(Br)cc3)c[nH]c12 |  |  | 14.3% | 37.4% |
|  | ND(Insoluble) | COc1cc(OC)c2c(-c3ccccc3)c(-c3ccccc3)[nH]c2c1-c1nnc(-c2c(OC)cc(OC)c3c(-c4ccccc4)c(-c4ccccc4)[nH]c23)o1 |  |  |  |  |

Continued, compound first:

| Compound | inhibition [1] | solubility [2] | growth inhibition (GI) (Bacillus subtilis) | growth inhibition (GI) (Escherichia coli) | inhibition of growth at 200 µM (Bacillus subtilis) | inhibition of growth at 200 µM (Escherichia coli) |
| --- | --- | --- | --- | --- | --- | --- |
| COc1cc(OC)c2c(-c3ccccc3)c(-c3ccccc3)[nH]c2c1C(=O)C(=O)NNC(=O)C(=O)c1c(OC)cc(OC)c2c(-c3ccccc3)c(-c3ccccc3)[nH]c12 |  | ND(Insoluble) |  |  |  |  |
| COc1cc(OC)c2c(-c3ccccc3)c(-c3ccccc3)[nH]c2c1-c1nnc(-c2nnc(-c3c(OC)cc(OC)c4c(-c5ccccc5)c(-c5ccccc5)[nH]c34)o2)o1 |  | ND(Insoluble) |  |  |  |  |
| COc1cc(OC)c2c(-c3ccc(Cl)cc3)c(C(=O)C(=O)NNC(=S)N(C)C)[nH]c2c1 | 20.4% |  |  |  | 32.5% | 47% |
| COc1cc(OC)c2c(-c3ccccc3)c(-c3ccccc3)[nH]c2c1C(=O)NNC(=O)c1c(OC)cc(OC)c2c(-c3ccccc3)c(-c3ccccc3)[nH]c12 |  | ND(Insoluble) |  |  |  |  |
| COc1cc(OC)c2c(-c3ccc(Br)cc3)c(C(=O)c3nnc(N(C)C)s3)[nH]c2c1 | 19% |  | inactive |  |  | 16.8% |
| COc1cc(OC)c2c(-c3ccc(Cl)cc3)c(C(=O)c3nnc(N(C)C)s3)[nH]c2c1 | 17.2% |  | inactive |  |  | 10.6% |
| COc1cc(OC)c2c(-c3ccc(Br)cc3)c(C(=O)C(=O)NNC(=S)N(C)C)[nH]c2c1 | 20.8% |  |  |  | 69.9% | 70% |
| COc1cc(OC)c2c(-c3ccccc3)c(-c3ccccc3)[nH]c2c1C(=O)NNC(=O)C(=O)NNC(=O)c1c(OC)cc(OC)c2c(-c3ccccc3)c(-c3ccccc3)[nH]c12 |  | ND(Insoluble) |  |  |  |  |
